Assay outcomes deposited in PubChem by several laboratories.
Calb FLC – affects C. albicans growth with fluconazole. C. albicans CaCi-2 (fluconazole-resistant clinical isolate) + fluconazole, Alamar Blue growth, 48 h. growth inhibition, % (test concentration not listed). 300,000 compounds, 0.57% hits;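 active means growth inhibition above about 58% in most replicates, limit read from the data, passing the limit was not always enough; inconclusive means exactly half the replicates above a set limit; inactive means most replicates below a set limit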;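 further: all wells also contain fluconazole at 8 µg/ml as a sub-toxic cotreatment; 0% = median of DMSO wells and 100% = median of geldanamycin control wells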
CSC inhib – cancer stem cell inhibition | cancer stem cell-like cells viability, luminescence | inhibition, % at 7.5 µM | 300,000 compounds, 1.1% hits; in the data active means inhibition above about 75%; inconclusive means no clear call, values can overlap the other calls; tested in HMLE shEcad cells
NLRP3 yeast inh – NALP3 inhibition in yeast; Yeast reconstituted NLRP3/ASC/caspase-1, beta-gal luminescence, 24 h; inhibition, % at 10 µM; 330,000 compounds, 0.39% hits;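 active means inhibition of 50% or more; inactive means inhibition below 50%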;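 further: plate controls were induced DMSO wells for no effect and uninduced yeast grown without galactose for full effect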
T cruzi inh – blocks replication of Trypanosoma cruzi. T. cruzi beta-gal in NIH3T3, luminescence, 90 h. inhibition, % (concentration not given with the values). AID 1885. 300,000 compounds, 1.4% hits;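 active means mean inhibition across valid replicates above about 55%, limit read from the data; inconclusive means mean below that limit but half or more replicates reach it; inactive means mean below it, under half of replicates reach it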;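 further: signal also drops with host cell toxicity which is not excluded here; 0% = plate median of DMSO wells and 100% = zero luminescence signal; higher percent means less beta-gal luminescence so fewer parasites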
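Assay system: NIH/3T3 fibroblasts plus reporter T. cruzi. Amount: NIH/3T3 cells, 5,000 per well. Buffer or medium: DMEM, 2% fetal bovine serum. Doses: compound pinned at 50 nL/well, DMSO. Schedule: ≥90 h infection period, 3 h prior cell attachment. Signal: luminescent β-galactosidase signal after 60 min lysis. Read-out: parasite load inhibition, %.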
Mdm2-MdmX inh – inhibitors of human Mdm2/MdmX interaction; O15151+Q00987; SaOS-2 split-luciferase Mdm2/MdmX complementation, luminescence; inhibition, % at 8 µM; 330,000 compounds, 3% hits;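 active means inhibition of at least 50% at 8 µM in the primary screen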
Target sequence (O15151 whole entry, looked up): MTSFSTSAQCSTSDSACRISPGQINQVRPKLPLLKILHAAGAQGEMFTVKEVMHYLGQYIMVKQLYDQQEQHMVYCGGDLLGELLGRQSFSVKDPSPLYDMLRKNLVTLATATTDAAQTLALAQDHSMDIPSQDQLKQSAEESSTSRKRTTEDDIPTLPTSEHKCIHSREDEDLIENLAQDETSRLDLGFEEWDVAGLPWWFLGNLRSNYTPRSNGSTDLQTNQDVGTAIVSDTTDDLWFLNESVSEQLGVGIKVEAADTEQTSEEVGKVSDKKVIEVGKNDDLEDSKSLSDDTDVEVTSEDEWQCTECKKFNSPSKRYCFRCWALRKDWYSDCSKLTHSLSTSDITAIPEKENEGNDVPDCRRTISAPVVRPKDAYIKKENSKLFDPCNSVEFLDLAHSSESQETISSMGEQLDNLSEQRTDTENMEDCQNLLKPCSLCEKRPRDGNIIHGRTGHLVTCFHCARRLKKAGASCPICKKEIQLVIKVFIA
Target sequence (Q00987 whole entry, looked up): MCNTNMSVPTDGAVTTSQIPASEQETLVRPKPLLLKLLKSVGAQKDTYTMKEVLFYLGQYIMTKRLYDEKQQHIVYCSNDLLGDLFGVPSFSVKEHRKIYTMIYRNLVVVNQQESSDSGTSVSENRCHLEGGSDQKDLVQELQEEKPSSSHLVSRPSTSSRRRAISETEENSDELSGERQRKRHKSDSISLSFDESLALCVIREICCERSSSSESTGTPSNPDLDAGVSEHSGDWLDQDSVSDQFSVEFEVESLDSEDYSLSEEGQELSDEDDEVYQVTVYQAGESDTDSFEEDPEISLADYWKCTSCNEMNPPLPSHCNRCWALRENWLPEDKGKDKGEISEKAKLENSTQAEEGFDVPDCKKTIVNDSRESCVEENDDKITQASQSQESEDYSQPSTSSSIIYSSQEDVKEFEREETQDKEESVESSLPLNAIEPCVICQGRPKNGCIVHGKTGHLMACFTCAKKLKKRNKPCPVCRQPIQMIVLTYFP
Beta apoptosis – blocks beta cell apoptosis; AID 435005; protection from apoptosis, % (concentration not given with the values); INS-1E cytokine-induced death, ATP luminescence, 48 h; percent of positive-control rescue, neutral wells zero; 300,000 compounds, 0.8% hits;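 active means Every replicate reaches about 75%, or at least half do and their mean reaches it too, limit read from the data; inconclusive means At least half of replicates reach the limit but their mean does not; inactive means Under half of replicates reach the limit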;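 further: 0% = cytokine-treated negative control wells and 100% = positive control rescue; higher means more ATP so stronger rescue from cytokine killing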
Mdm2 MdmX conf – confirmation of human Mdm2/MdmX interaction inhibitors | shares compounds with Mdm2-MdmX inh | Mdm2-MdmX binding, luminescent assay | inhibition, % at 8 µM | 10,000 compounds, 55% hits | AID 489028; in the data active means inhibition above about 40%
Full FLuc ctr – full-length luciferase inhibition in Mdm2/MdmX counter-screen; 6,200 compounds, 77% hits; shares compounds with Mdm2-MdmX inh; inhibition, % at 8 µM; SaOS-2 full-length luciferase counterscreen, luminescence; AID 504607;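 active means mean inhibition at 8 µM reaching about 37%, which flags the compound as non-specific, limit read from the data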;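 further: p53-null SaOS-2 cells with luciferase driven by a doxycycline-inducible promoter; compound on cells about two nights before reading with doxycycline added after day one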
* hit, by the source's call; ? = inconclusive; nt = not tested or not shown. The list is not random: actives were taken first. Their share in the collection is about 5.3%.

SMILES | Calb FLC | CSC inhib | NLRP3 yeast inh | T cruzi inh | Mdm2-MdmX inh | Beta apoptosis | Mdm2 MdmX conf | Full FLuc ctr
COC(=O)c1sc2nc(SCC(=O)N(C)c3ccccc3)n(N)c(=O)c2c1C | 1.4 | 26.4 | 6.0 | 4.3 | 56.0* | 14.6 | 8.1 | nt
O=C1NCCc2c1[nH]c1c(Cl)ccc(Cl)c21 | 3.9 | nt | 29.0 | -0.8 | 76.7* | -17.3 | 62.8* | 48.3*
Nc1cc(N)nc(SCc2cc(=O)oc3cc4c(cc23)CCC4)n1 | 10.9 | -0.7 | 16.4 | 5.4 | 5.8 | 0.1 | nt | nt
Cc1ccc(-c2nnc3c(C(F)(F)F)nc4ccccc4n23)cc1 | 36.5 | -6.5 | 13.9 | -1.3 | 53.6* | 3.6 | 14.8 | nt
CC1CCC(C(C)C)C(OC(=O)Cn2c(-c3ccccc3)[n+](C)c3ccccc32)C1 (centres undefined) | 17.0 | 17.2 | -4.0 | 46.2 | 93.1* | 104.5* | 94.0* | 37.9*
Cc1ccnn1CC(=O)N/N=C/c1ccc([N+](=O)[O-])s1 | 13.8 | -0.8 | 14.8 | 3.9 | 20.2 | -22.6 | nt | nt
CSc1nc2ccc(S(=O)(=O)N(C)C)cc2s1 | -4.8 | -9.6 | 46.8 | 1.7 | 23.2 | -0.9 | nt | nt
NC(N)=N/N=C/c1ccc(OS(=O)(=O)c2ccccc2)cc1 | 6.5 | 11.8 | 6.3 | 57.0* | 57.2* | 58.4 | 36.0 | 81.8*
O=C(COc1ccc(/C=N/NC(=O)c2cc3ccccc3o2)cc1Cl)Nc1ccccc1 | 12.0 | 115.7* | 14.3 | 72.7* | 97.4* | -3.7 | -100.5 | nt
COc1ccc(/C(N)=N/OC(=O)N2CCOCC2)cc1 | -7.6 | 10.4 | 10.1 | 51.5 | 61.8* | 6.3 | 25.9 | nt
CC1(O)C(=O)c2ccccc2N(c2ccccc2)C1=O (centres undefined) | -3.7 | 5.3 | 14.8 | -5.6 | -10.5 | -15.3 | nt | nt
O=c1cccc2n1Cc1cc3ccccc3nc1-2 | -8.8 | -10.6 | 0.9 | -12.1 | -58.8 | 2.0 | nt | nt
COc1ccc(CNC(=O)COC(=O)/C=C/c2cccc(Cl)c2)cc1 | nt | -6.4 | -18.3 | nt | -13.4 | -0.5 | nt | nt
O=C(Cn1cnc2c(nnn2Cc2ccc(F)cc2)c1=O)Nc1ccc2c(c1)OCCO2 | -12.2 | -8.5 | 1.1 | -17.6 | 71.4* | -7.7 | 20.9 | nt
Cc1ccc(Cl)cc1NC(=O)NCc1cccnc1 | 14.8 | -8.2 | 3.7 | -1.3 | 3.8 | -16.7 | nt | nt
O=C1c2cccc3c([N+](=O)[O-])ccc(c23)C(=O)N1CCc1ccccn1 | -4.0 | 69.8 | -3.4 | 29.4 | 95.6* | -5.3 | 8.8 | nt
O=C(NCc1csc2ccccc12)Nc1cc(Cl)cc(Cl)c1 | -3.5 | 18.8 | -5.6 | 44.2 | 69.1* | 5.8 | 16.9 | nt
Oc1ccc(Br)cc1CNc1ccccn1 | -1.0 | 7.7 | 31.6 | 13.2 | -23.8 | -5.8 | nt | nt
C(=N\Nc1nc2ccccc2s1)/c1ccccn1 | -2.7 | 93.9* | 17.3 | 38.9 | 94.4* | nt | 95.5* | 48.1*
Cc1sc(N/N=C/c2cccnc2)nc1-c1ccccc1 | 6.0 | 18.1 | 31.3 | 27.7 | 59.2* | 3.4 | 61.6* | 74.2*
CCN1CCC(O)(C#Cc2ccccc2)CC1 | -5.5 | 0.4 | 15.3 | 2.5 | 9.4 | 1.1 | nt | nt
COc1cc(OC)c2c(-c3cccc(-c4ccc(C(C)=O)cc4)c3)cc(=O)oc2c1 | nt | nt | nt | nt | 69.2* | nt | 68.5* | 70.7*
Cc1ccc2[nH]c(O)c(N=Nc3nc4ccccc4s3)c2c1 | 38.3 | 27.8 | 31.5 | 60.9* | 68.2* | 48.0 | 55.2* | 46.8*
N#Cc1ccc(N/N=C/c2cn(-c3ccccc3)nc2-c2ccccc2)c([N+](=O)[O-])c1 | -31.5 | 55.5 | 9.0 | 1.2 | 90.8* | 87.4* | 4.8 | nt
CN(C)CCNC(=O)/C(=C/c1ccc(-c2ccc(Cl)cc2Cl)o1)NC(=O)c1ccccc1 | ? | 110.0* | 7.1 | 32.1 | 100.2* | 99.4* | 99.9* | 26.3
SMILES | Calb FLC | CSC inhib | NLRP3 yeast inh | T cruzi inh | Mdm2-MdmX inh | Beta apoptosis | Mdm2 MdmX conf | Full FLuc ctr
CCOC(=O)c1cnn(-c2ccc(C(C)C)cc2)c1NC(=O)C1CCC1 | -10.6 | -4.9 | 6.2 | 1.6 | -14.4 | -3.3 | nt | nt
O=C1CC(C2CCCO2)C(=O)N1c1cccc(Cl)c1 (centres undefined) | ? | -2.1 | 15.5 | -3.5 | -0.5 | -4.2 | nt | nt
COc1cc(Nc2c3ccccc3nc3ccccc23)cc(OC)c1OC | -2.3 | 31.0 | -12.1 | 44.8 | 86.1* | 38.1 | 54.8* | 62.1*
COC(=O)C1C2C=CC3(CN(CCc4ccccc4)C(=O)C13)O2 (centres undefined) | -1.8 | -12.5 | 0.4 | -9.7 | 10.1 | -6.2 | nt | nt
COc1ccc2[nH]c3c(c2c1)CCN1C(=O)C(CC(=O)NC/C=C(\C)CCC=C(C)C)C[C@H](C(=O)N(C(C)C)C(C)C)[C@@]31C (some centres undefined) | nt | nt | nt | nt | 84.0* | nt | 8.1 | nt
Cc1ccc(N=N/C(=C\O)C(=O)c2ccncc2)cc1 | 3.8 | 19.8 | 17.9 | -2.0 | 25.8 | 2.2 | nt | nt
Cc1cc(C(=O)CN2CCC(C)CC2)c(C)n1-c1ccccc1F | 3.3 | -7.2 | 18.6 | 57.1* | 66.4* | 4.6 | 76.2* | 69.7*
CC(Nc1nc(-c2ccc(F)cc2)cs1)c1nc2cc(C(F)(F)F)ccc2n1CCCO (centres undefined) | -3.3 | 39.2 | 8.3 | 8.0 | 30.0 | -13.7 | nt | nt
Cn1nc(-c2ccccc2)cc1NC(=O)Nc1ccc(C(C)(C)C)cc1 | 1.1 | 62.1 | 21.2 | 22.3 | 37.9 | 5.1 | nt | nt
Cc1ccc2cccc(NS(=O)(=O)c3ccccc3)c2n1 | 62.6 | -5.3 | 9.2 | 53.5 | 83.8* | 21.8 | 95.0* | 23.1
O=C(Nc1ccccc1)c1cc(-c2ccccc2Cl)no1 | -31.4 | -6.6 | 44.4 | -8.9 | -89.1 | -2.6 | nt | nt
Cc1ccc(S(=O)(=O)Nc2cc(-c3ccc(Cl)cc3)nn2C)cc1 | 23.8 | 0.8 | 12.4 | -6.2 | 19.3 | -6.5 | nt | nt
N=c1c(C(=O)NCCc2ccccc2)cc2c(=O)n3ccccc3nc2n1CC1CCCO1 (centres undefined) | 9.7 | 2.1 | 26.5 | 12.3 | 11.3 | nt | nt | nt
CCCn1c(SCC(=O)NCC)nc2sc3c(c2c1=O)CCC3 | 5.3 | -15.2 | 5.0 | 8.3 | 15.2 | 4.0 | nt | nt
Cc1ccc(COC(=O)c2cc([N+](=O)[O-])ccc2N2CCOCC2)cc1 | -1.8 | 45.5 | 30.2 | 28.9 | 70.6* | 22.1 | 75.2* | 86.7*
Cn1cnnc1SCC(=O)N1CCc2ccccc21 | -6.7 | 1.6 | 12.9 | -6.8 | -19.6 | -7.4 | nt | nt
CCN(CC)S(=O)(=O)c1nnc(NC(=O)c2ccco2)s1 | 39.2 | -15.2 | 7.7 | -6.6 | 6.6 | -5.6 | nt | nt
